Experimental data collected from several papers.
Lines come from different studies, so protocols differ.
Target: Mitogen-activated protein kinase kinase kinase kinase 2 (MAP4K2, Homo sapiens, UniProt Q12851)
One construct used (Q12851 1-820): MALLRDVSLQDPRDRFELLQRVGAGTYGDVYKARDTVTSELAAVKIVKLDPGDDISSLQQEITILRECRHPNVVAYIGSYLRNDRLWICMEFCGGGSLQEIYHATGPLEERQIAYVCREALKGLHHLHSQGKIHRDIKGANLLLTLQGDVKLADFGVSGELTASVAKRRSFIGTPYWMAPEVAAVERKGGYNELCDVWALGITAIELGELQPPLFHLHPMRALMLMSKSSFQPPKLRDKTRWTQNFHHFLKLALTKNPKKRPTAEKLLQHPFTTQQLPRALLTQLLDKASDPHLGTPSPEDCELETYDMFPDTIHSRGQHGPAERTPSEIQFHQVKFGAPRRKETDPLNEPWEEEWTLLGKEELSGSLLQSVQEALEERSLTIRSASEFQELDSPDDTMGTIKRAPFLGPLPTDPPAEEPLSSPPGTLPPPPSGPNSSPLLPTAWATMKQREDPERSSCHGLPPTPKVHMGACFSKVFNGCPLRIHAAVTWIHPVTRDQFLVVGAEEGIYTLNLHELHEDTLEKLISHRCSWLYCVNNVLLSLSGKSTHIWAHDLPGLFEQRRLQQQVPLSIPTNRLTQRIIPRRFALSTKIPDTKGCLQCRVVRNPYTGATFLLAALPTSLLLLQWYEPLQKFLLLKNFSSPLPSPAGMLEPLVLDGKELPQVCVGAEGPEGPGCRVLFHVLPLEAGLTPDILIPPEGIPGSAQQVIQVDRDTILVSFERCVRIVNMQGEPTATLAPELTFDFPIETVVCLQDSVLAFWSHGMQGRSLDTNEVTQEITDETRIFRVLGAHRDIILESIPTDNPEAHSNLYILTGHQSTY

CC(C)(O)c1cncc(-c2nc3ccc(F)cc3n2C2CC2)c1 — remaining binding (cell-free assay, competition with immobilised ligand; 1 µM): 98%
COc1cc(Nc2cnc(C#N)c(O[C@H](C)CN(C)C)n2)ncc1-c1cnn(C)c1 — remaining activity (enzyme activity, inhibitor, radiometric; 10 µM): 56%
COc1cc2ncnc(Nc3ccc(Oc4ccccc4)cc3C)c2cc1OC — inhibition (enzyme activity, inhibitor; 1 µM): 2%
CCN(CC)c1ccc(C2=NNC(=O)CC2C)cc1[N+](=O)[O-] (centres unmarked) — remaining activity (enzyme activity, inhibitor; 10 µM): 97%
CN1CCN(C(=O)c2ccc3cc(CCNc4ccnc5ccc(C#N)cc45)ccc3c2)CC1 — inhibition (binding, competition with immobilised ligand; 2 µM): > 35%
CCN(CC)CCNC(=O)c1c(C)[nH]c(/C=C2\C(=O)Nc3ccc(F)cc32)c1C — inhibition (enzyme activity, inhibitor; 0.3 µM): 45%
Cc1sc(C(=O)NC2COC2)cc1-n1cc(NC(=O)Nc2c(F)cccc2Cl)cn1 — remaining activity (enzyme activity, inhibitor; 10 µM): 90.2%
Cc1ccc(C(=O)Nc2ccc(CN3CCN(C)CC3)c(C(F)(F)F)c2)cc1C#Cc1cnc2cccnn12 — remaining activity (enzyme activity, inhibitor; 23.5 nM): 4.9%
Cn1c(=O)n(-c2ccc(C(C)(C)C#N)cc2)c2c3cc(-c4cnc5ccccc5c4)ccc3ncc21 — remaining activity (enzyme activity, inhibitor; 10 µM): 12%
CC(C)(C)c1nc2c(s1)c1nc(N)ncc1c1ccc(NS(=O)(=O)c3c(F)cccc3F)c(F)c12 — remaining activity (enzyme activity, inhibitor, radiometric; 1 µM): 114%
Cc1ccc(Nc2nccc(N(C)c3ccc4c(C)n(C)nc4c3)n2)cc1S(N)(=O)=O — inhibition (enzyme activity, inhibitor; 10 µM): 83%
Oc1cccc(-c2nc(N3CCOCC3)c3oc4ncccc4c3n2)c1 — remaining activity (enzyme activity, inhibitor; 10 µM): 91%
O=C(Nc1cccnn1)N1CCC(=Cc2cccc(Oc3ccc(C(F)(F)F)cn3)c2)CC1 — remaining binding (cell-free assay, competition with immobilised ligand; 1 µM): 100%
Cc1cnc(NC2CCOCC2)nc1-n1cnc(C(=O)NC(CN)c2cc(F)cc(Cl)c2)c1 (centres unmarked) — remaining activity (enzyme activity, inhibitor, radiometric; 1 µM): 100%
O=C1NC(c2ccccn2)Sc2ccccc21 (centres unmarked) — remaining binding (cell-free assay, competition with immobilised ligand; 1 µM): 83%
COc1cc(Nc2c(C#N)cnc3cc(OCCCN4CCN(C)CC4)c(OC)cc23)c(Cl)cc1Cl — remaining signal (cell-free assay; 0.5 µM): 3.16%
CC(C)(O)[C@H]1CC[C@H](Nc2ccc3ncc(-c4cccc(C(F)(F)F)c4)n3n2)CC1 — remaining activity (enzyme activity, inhibitor; 1 µM): 94.6%
Cc1c(NC(=O)c2cc(C(N)=O)nc3cc(F)ccc23)c(C(F)(F)F)nn1Cc1ccc(C#N)cc1 — remaining binding (cell-free assay, competition with immobilised ligand; 1 µM): 88%
O=C1NC(=O)c2cc(Nc3ccc(F)cc3)c(Nc3ccc(F)cc3)cc21 — remaining signal (cell-free assay; 0.5 µM): 98.2%
CC(=O)N1CCC(c2ccc(C(=O)NC(=N)N)cc2C(F)(F)F)CC1 — remaining binding (cell-free assay, competition with immobilised ligand; 1 µM): 100%
FC(F)(F)Oc1cccc(-c2cnc3ccc(-c4ccncc4)nn23)c1 — activity vs control (enzyme activity, inhibitor, radiometric; 5 µM): 33%
O=C(O)[C@H]1[C@H](Cn2nnc3ccccc3c2=O)CC[C@@H]1C(=O)c1ccc(OCCC2CCOCC2)cc1 — remaining binding (cell-free assay, competition with immobilised ligand; 1 µM): 100%
Cc1ccc(NC(=O)c2ccc(C)c(C(F)(F)F)c2)cc1C#Cc1nn(C2CCC(O)CC2)c2ncnc(N)c12 (centres unmarked) — remaining signal (cell-free assay; 10 µM): 49%
C[C@H](c1ccnc(Nc2nc3ccc(-c4cc(N(C)C)ncn4)cc3[nH]2)c1)N1CCN(C(=O)CC(F)(F)F)CC1 — remaining binding (cell-free assay, competition with immobilised ligand; 0.1 µM): 100%
CNC(=O)c1cc(Oc2ccc(NC(=O)Nc3ccc(Cl)c(C(F)(F)F)c3)cc2)ccn1 — inhibition (enzyme activity, inhibitor; 0.3 µM): 5%
COc1cc2ncnc(Nc3ccc(F)c(Cl)c3)c2cc1OCCCN1CCOCC1 — remaining signal (cell-free assay; 0.5 µM): 104%
